Data published in the EternaBench riboswitch data.

Tested on: MS2 coat protein
Test: apparent Kd, MS2 coat protein; higher = weaker binding; RNA-MaP array
Method in brief: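 Designed RNAs were transcribed on an Illumina sequencing chip from sequenced DNA templates. They were incubated at room temperature with fluorescently labeled MS2 coat protein at 1.5 nM to 3 μM, for 0.8–1.5 h at the lowest to 10–20 min at the highest concentrations, in Tris-HCl pH 7.5 buffer with KCl, MgCl2, BSA, DTT, tRNA and Tween20, with or without input ligand. Apparent Kd is the median of per-cluster binding-curve fits. Designs measured on fewer than 10 clusters were excluded.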

[1] = designed as: ON switch for flavin mononucleotide, no ligand
[2] = ligand present: flavin mononucleotide, designed as: ON switch for flavin mononucleotide
[3] = designed as: OFF switch for tryptophan, no ligand
[4] = ligand present: tryptophan, designed as: OFF switch for tryptophan
[5] = designed as: ON switch for theophylline, no ligand
[6] = ligand present: theophylline, designed as: ON switch for theophylline
[7] = designed as: OFF switch for flavin mononucleotide, no ligand
[8] = ligand present: flavin mononucleotide, designed as: OFF switch for flavin mononucleotide

Sequence	apparent Kd [1]	apparent Kd [2]	apparent Kd [7]	apparent Kd [8]	other results
ACAUGAGGAUCACCCAUGUUCACGGUUCACGAAGUCUAAAGCUAGGAUAUCAUUGGGUGGGCGCAUGAGAAGGAGCUUCCCGUA	70.1 nM	44.3 nM			
ACAUGAGGAUCACCCAUGUUGAACUACCAUCGAGGACCGGUACGGCCGCCACUCGCGUUCUCCUUAGCAUCAAGGUCCGCGAAAC					apparent Kd [3]: 13.3 nM; apparent Kd [4]: 12.7 nM
ACGAGACGUCUGGAUACCAGCCCAGCGAUAAACAUGAGGAUCACCCAUGUCAAACCACCCGGCCCUUGGCAGCCACGUACCUCAC					apparent Kd [5]: 14.5 nM; apparent Kd [6]: 10 nM
ACGAGCCUAGGAUAUACAUGAGGAUCACCCAUGUGACUGAACACUCCGGUAUGUGCGGGUAGAAGGAGGUUCCA			16.3 nM	16.8 nM	
ACUCAACAUGAGGAUCACCCAUGUACUCCAAACAAAGGAUAUUGUGAGUUAAUAUGCAUGCAAGAAGGUUGGUUCA	42.8 nM	36.3 nM			
ACUCUCGGCUAAGGAUAUCUCCGACUGACCAAUAGAGAAGGUAGUCGACGUGCGAUCAGACAUGAGGAUCACCCAUGUGAAAUC	7.07 nM	7.14 nM			
ACUGGACAUGAGGAUCACCCAUGUGGCGAUACCAGUUUCAGCGGGAACCCUUGGCAGCGCGGUGCCGGCCAUAGAAGUUCUGGGA					apparent Kd [5]: 51.4 nM; apparent Kd [6]: 60.1 nM
AGAAAUGUAUUAGGAUAUUGGCGCGUAUUACGACAAGAAGGAAUACAUGAGGAUCACCCAUGUAACCCGCUCCGCGGUCCAUGG			101 nM	64.3 nM	
AGAAUGUCAGGAUAUACUCGCUAUGUCGCCAAGUCACGCCGACAUGAGGAUCACCCAUGUAGAAGGGACAAGUA			12.9 nM	11.7 nM	
AGAGAAAAGUAACAUGAGGAUCACCCAUGUAUCCCACGAGUCAGAAGGAGCGGGUUGAUACGAGGCUAGGAUAUGAAGAGUCAU	153 nM	98.7 nM			
AGAGCGAAUCUAACAUGAGGAUCACCCAUGUGUUAUGUUCACGAGGAUAUGUAGUCACUUAGGCGACAGAAGGCGUUCCAAGUA			29.3 nM	22 nM	
AGCGAUGACUGAGGAUAUGCUGUUAGGACAUUGCAACAUGAGGAUCACCCAUGUGAAGGCCGUCAGCAGAAGGCAGUACGUGGA	6.08 nM	4.75 nM			
AGCGCGAAUAGAUCCAAAGUUAUUAGUGAGCGAGGACCGGUACGGCCGCCACUCGUGGCUCUACAUGAGGAUCACCCAUGUACAU					apparent Kd [3]: 354 nM; apparent Kd [4]: 432 nM
AGCGUUGCAGAGAAGGCGGUAUGAGUUACGCUCUCACACAUGAGGAUCACCCAUGUAAUGACGUCCGAGGAUAUCUCACAACUC			5.47 nM	5.81 nM	
AGGAAUAAGACAGGAUAUCGUAAAAUAUAAAACCGAGAAGGGUCACAUGAGGAUCACCCAUGUGUUCCAACGGUGAUCCCUAGA			64.9 nM	68.2 nM	
AGUAAAAGAGGAUAUACAUGAGGAUCACCCAUGUUGGCGCAGACAAUCGAUGCAUCGAGUAGAAGGCUUUCAAU			21.3 nM	17.1 nM	
AGUAACGGAACAUGAGGAUCACCCAUGUCAAAAGAUAAGACAAAGGAUAUCAGAUAAAGACCAAAUGAGAAGGUUGGAAGACAA	43 nM	31.4 nM			
AGUGUAAUAUAAGGAUAUAACCGCACAAGAAUGUUAGAAGGUAUUUUACAUGAGGAUCACCCAUGUGAAUGUAGUCCUCACUAU			9.6 nM	10.5 nM	
AUAAAACAUGAGGAUCACCCAUGUAUAGAAAGCGCAGGAUAUAGGUGAUCAUAGUACUAUCAAGAAGGGCGGAACC	217 nM	184 nM			
AUAACAGUGUCGGCCGCCACUAGAACACAUGAGGAUCACCCAUGUGGUGGUACCUCCUAAGACGAUAGGACCGGGACCCAUCUAC					apparent Kd [3]: 134 nM; apparent Kd [4]: 95.2 nM
AUACAACAUGAGGAUCACCCAUGUGCUUAAGUUAAAGGAUAUCUAGUGGAUUACAUGCGUAGAGAAGGUUAUUUUA	12.2 nM	8.55 nM			

Sequence	apparent Kd [1]	apparent Kd [2]	apparent Kd [7]	apparent Kd [8]	other results
AUCAAGUGAGGAUAUCCGUAGACUCCUAAUCAGCGACUCAAGGAGAAGGCACAUGAGGAUCACCCAUGUUAGAU			19.6 nM	20.8 nM	
AUCAAUCUAGGAUAUACAUGAGGAUCACCCAUGUCUUCAACCAAGGGCUCCACGACCUGUAGAAGGAGACAAAA			27 nM	22 nM	
AUCAGUCAAGAAGGAUAUGCAAUAUCCUGGCACGUAGACAUGAGGAUCACCCAUGUGCAGGCUAAGCAGAAGGUCUUAGAAGGU			16 nM	9.8 nM	
AUGAAACAUGAGGAUCACCCAUGUGAGGAUAUGGUCUCGAACAAAAUACAAACACCAUCCAGAAGGCACAUGAA			29.8 nM	27.7 nM	
AUGCGCUAUAUGGAUACCAGUAUGAUAAUUGACAUGAGGAUCACCCAUGUGAGCUCUACCUACCCUUGGCAGCCAACCCUAUUUG					apparent Kd [5]: 21.9 nM; apparent Kd [6]: 22.9 nM
AUGGUGUCUUAAGGAUAUGCUCGACAUGAGGAUCACCCAUGUGCCUCGUUUUCCCAACCGAGGUCGCAGAAGGUAAGUGACGUG	313 nM	37 nM			
AUUAGGCUGCAGGAUAUGAAUCAUGUAACAAUUUCAGAAGGGCAUACAUGAGGAUCACCCAUGUAGUGAUCCGC			109 nM	220 nM	
AUUAUGUAAGGAUAUCGAGAAAUAAAGAAUCUAGUCAGCCACGAGAAGGAACAUGAGGAUCACCCAUGUGGAUA			13.8 nM	12.2 nM	
AUUUGGCGUAGUGUUGCUCGUGGGAUAAAACGAGGACCGGUACGGCCGCCACUCGAUGAUUAACAUGAGGAUCACCCAUGUAAAU					apparent Kd [3]: 24.6 nM; apparent Kd [4]: 104 nM
CAAGAGUUGUACAUUGUGAGGCGUCGGGAACGAGGACCGGUACGGCCGCCACUCGAAAAUUAACAUGAGGAUCACCCAUGUACAC					apparent Kd [3]: 70.8 nM; apparent Kd [4]: 47.7 nM
CAAGCGCAUAAGUACGCAACUACAUGAGGAUCACCCAUGUGAAGAAGGGCACAUCUAUCCCACGUGCAGGAUAUUCUCCAAUUU	44.8 nM	51 nM			
CAAUGGCAGUUGCAGGAUAUUCGGCCGGACACAUGAGGAUCACCCAUGUAGGUUCUCCCAUGGAUGAAGAAGGGCACAACAGAAAC	134 nM	66.4 nM			
CACAUGAGGAUCACCCAUGUCUACGAAAGAUGUAGGGAAAAGAGAAGGUGGAGGGAACUGCCAGCCAAGGAUAUCUGCACUCGA			31.8 nM	33.3 nM	
CACCAAUUUCGAGGAUAUACGGCCGGUUAACAUUCGUCUUACAUGAGGAUCACCCAUGUGUUCGCGUAGAAGGCGAUUCUUAAU	35.4 nM	31.2 nM			
CACCCUAAAGGAUAUACAGCAUAGAAAACGGGUAAGUCUAAACAUGAGGAUCACCCAUGUAGAAGGUUAGAAUU			14.8 nM	14.5 nM	
CAGAACAUGAGGAUCACCCAUGUAAACGACCGAGGACCGGUACGGCCGCCACUCGAUAUGUCUUGAGGGAGAUAUGGAUUCACAU					apparent Kd (designed as: ON switch for tryptophan, no ligand): 39.9 nM; apparent Kd (ligand present: tryptophan, designed as: ON switch for tryptophan): 38.3 nM
CAGUGCGACUCAGGAUAUCAGAACACUAAGGCGUGAGAAGGGAGAACGACACAUGAGGAUCACCCAUGUUAGAGGGAAUGCAUG			37.6 nM	43.7 nM	
CAUAGAGCUAAGAAGGCGUACGGAGACAGCAUACGAGGAUAUUAACGUCCAUGAACAUGAGGAUCACCCAUGUCGAAAACCAAA	8.42 nM	8.15 nM			
CAUCAGAGUGUCAGGAUAUGUUCAAAUAACUCGGGACAGAAGGGACAUGAGGAUCACCCAUGUGCAUAAAUUUA			18.4 nM	46.9 nM	
CCGAGGGUAGGAUAUUAGCACUUCUACAUGAGGAUCACCCAUGUACCUCAUCAUGAUGCCUAAGAAGGACCAGUGU			65.7 nM	158 nM	
